Measured values gathered from unrelated publications.
Each line is one published result; the experiments were not run side by side.
Target: Serine/threonine-protein kinase D1 (PRKD1, Homo sapiens, UniProt Q15139)
Sequence (Q15139 1-912, as in one of the studies): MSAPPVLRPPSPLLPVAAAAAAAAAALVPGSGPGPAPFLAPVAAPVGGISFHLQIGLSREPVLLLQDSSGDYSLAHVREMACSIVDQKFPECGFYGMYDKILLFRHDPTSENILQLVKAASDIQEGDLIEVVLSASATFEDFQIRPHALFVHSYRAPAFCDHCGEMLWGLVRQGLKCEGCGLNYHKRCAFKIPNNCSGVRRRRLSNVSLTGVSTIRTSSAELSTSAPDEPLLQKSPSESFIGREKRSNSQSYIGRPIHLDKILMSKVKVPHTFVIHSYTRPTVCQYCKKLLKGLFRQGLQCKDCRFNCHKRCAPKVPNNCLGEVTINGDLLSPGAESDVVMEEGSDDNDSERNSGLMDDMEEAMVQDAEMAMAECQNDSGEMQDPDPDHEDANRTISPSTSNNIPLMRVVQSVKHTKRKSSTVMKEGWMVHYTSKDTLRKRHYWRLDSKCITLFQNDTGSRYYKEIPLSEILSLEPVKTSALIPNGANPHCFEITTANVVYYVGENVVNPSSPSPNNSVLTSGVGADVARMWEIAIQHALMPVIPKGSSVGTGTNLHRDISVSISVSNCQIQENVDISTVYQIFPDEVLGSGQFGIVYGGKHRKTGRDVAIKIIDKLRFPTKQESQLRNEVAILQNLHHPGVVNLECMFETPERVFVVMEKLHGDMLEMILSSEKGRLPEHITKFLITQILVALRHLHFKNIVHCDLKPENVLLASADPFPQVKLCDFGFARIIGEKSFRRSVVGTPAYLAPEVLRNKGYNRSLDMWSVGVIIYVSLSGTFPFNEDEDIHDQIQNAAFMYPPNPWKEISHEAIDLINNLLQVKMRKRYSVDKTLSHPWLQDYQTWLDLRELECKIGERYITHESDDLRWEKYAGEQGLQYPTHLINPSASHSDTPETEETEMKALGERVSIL

With `CNC(=O)Nc1ccc2c(c1)[C@@]1(CC2)OC(=O)N(CC(=O)N(Cc2ccc(F)cc2)[C@@H](C)C(F)(F)F)C1=O` the remaining binding was 100% (cell-free assay; competition with immobilised ligand; 1 µM).
`Nc1nc(Nc2ccccc2)sc1C(=O)c1c(F)cccc1F` has a remaining activity of 46% (enzyme activity; inhibitor; 10 µM).
`Cc1nc(Cc2cccc(C(F)(F)F)c2)sc1-c1ccc(C(N)=O)nc1` gave a remaining binding of 93% (cell-free assay; competition with immobilised ligand; 1 µM).
`Cn1cncc1C1=CN(c2ncnc3[nH]cnc23)CCS1` has an inhibition of 21.3% (enzyme activity; inhibitor; radiometric; 50 nM).
With `COc1cccc2c(NCc3ccccc3)nc(-n3c(N)nc4ccccc43)nc12` the inhibition was -20.7% (target engagement in cells; inhibitor; chemoproteomics; 20 mM).
`CN([C@@H]1CCc2c(CC(=O)O)c3ccccc3n2C1)S(=O)(=O)c1ccc(F)cc1` has a remaining binding of 100% (cell-free assay; competition with immobilised ligand; 1 µM).
With `COc1cc(/C=C/C(=O)CC(=O)/C=C/c2ccc(O)c(OC)c2)ccc1O` the activity vs control was 79% (enzyme activity; inhibitor; 1 µM).
`O=C(Nc1cnn(-c2csc(C(=O)NC3COC3)c2)c1)Nc1ccccc1Cl` gave a remaining activity of 114% (enzyme activity; inhibitor; 5 µM).
For `Nc1ncnc2occ(-c3ccc(NC(=O)Nc4cc(C(F)(F)F)ccc4F)cc3)c12`, the remaining signal was 30% (cell-free assay; inhibitor; 20 µM).
`CC/C(=N\NC(=O)NCc1cccc(O)c1)c1ccc(O)c(C)c1O` has an inhibition of -0.2% (enzyme activity; inhibitor; 0.1 µM).
For `Cc1ncc([N+](=O)[O-])n1C(=NO)c1ccccc1C(F)(F)F`, the inhibition was 7.69% (enzyme activity; inhibitor; 10 µM).
With `CCCS(=O)(=O)Nc1ccc(F)c(C(=O)c2c[nH]c3ncc(-c4ccc(Cl)cc4)cc23)c1F` the inhibition was less than 10% (enzyme activity; inhibitor; 1 µM).
The remaining activity of `CC(C)(C)c1nc2c(s1)c1nc(N)ncc1c1ccc(NS(=O)(=O)c3c(F)cccc3F)c(F)c12` is reported as 93% (enzyme activity; inhibitor; radiometric; 1 µM).
The remaining binding of `CN(C(=O)c1ccccc1)c1cc(N(C)c2ccc3c(c2)CCc2ccc(C(=O)NCCN4CCOCC4)cc2C3=O)ccc1F` is reported as 86% (cell-free assay; competition with immobilised ligand; 1 µM).
For `Cc1ccc(Nc2nccc(N(C)c3ccc4c(C)n(C)nc4c3)n2)cc1S(N)(=O)=O`, the inhibition was 23% (enzyme activity; inhibitor; 10 µM).
`c1ccc(CNc2nc(N3CCOc4ccccc43)nc3c2CCCC3)cc1` has an inhibition of -8.8% (target engagement in cells; inhibitor; chemoproteomics; 20 mM).
`CCCOc1ccc(OC)c(F)c1C(=O)c1ccc(C(=O)N[C@@H]2CNC[C@H]2NC(=O)c2ccc3[nH]ncc3c2)cc1` gave a remaining activity of 53% (enzyme activity; inhibitor; 10 µM).
With `Cc1sc(C(=O)NC2COC2)cc1-n1cc(NC(=O)Nc2c(F)cccc2Cl)cn1` the remaining activity was 93.3% (enzyme activity; inhibitor; 10 µM).
With `CC(C)(O)c1cncc(-c2nc3ccc(F)cc3n2C2CC2)c1` the remaining binding was 100% (cell-free assay; competition with immobilised ligand; 1 µM).
`N#CCCc1ccc2c(c1)-c1[nH]c3ccc([N+](=O)[O-])cc3c1CC(=O)N2` has a remaining signal of 87.5% (cell-free assay; 0.5 µM).
For `CC(C)c1ccc(NC(=O)c2cccs2)c(-c2nc3ccccc3[nH]c2=O)c1`, the activity vs control was 97% (enzyme activity; inhibitor; 1 µM).
`C[C@@H]1CCN(C(=O)CC#N)C[C@@H]1N(C)c1ncnc2[nH]ccc12` has a remaining signal of 97.3% (cell-free assay; inhibitor; 0.5 µM).
The activity vs control of `FC(F)(F)Oc1cccc(-c2cnc3ccc(-c4ccncc4)nn23)c1` is reported as 106% (enzyme activity; inhibitor; radiometric; 1 µM).
`Cc1c(NC(=O)c2cc(C(N)=O)nc3cc(F)ccc23)c(C(F)(F)F)nn1Cc1ccc(C(C)(C)C)cc1` has a remaining binding of 100% (cell-free assay; competition with immobilised ligand; 1 µM).
The remaining activity of `CC(C)(O)[C@H]1CC[C@H](Nc2ccc3ncc(-c4cccc(C(F)(F)F)c4)n3n2)CC1` is reported as 99.5% (enzyme activity; inhibitor; 1 µM).
For `CNC(=O)c1cc(Oc2ccc(NC(=O)Nc3ccc(Cl)c(C(F)(F)F)c3)cc2)ccn1`, the inhibition was 13% (enzyme activity; inhibitor; 10 µM).
`COc1cc(Nc2cnc(C#N)c(O[C@H](C)CN(C)C)n2)ncc1-c1cnn(C)c1` gave a remaining activity of 106% (enzyme activity; inhibitor; radiometric; 1 µM).
With `CCN(CC)CCNC(=O)c1c(C)[nH]c(/C=C2\C(=O)Nc3ccc(F)cc32)c1C` the remaining signal was 20% (cell-free assay; 0.5 µM).
`Cn1cnc(Br)c1C1=CN(c2ncnc3[nH]cnc23)CCS1` has an inhibition of 21.4% (enzyme activity; inhibitor; radiometric; 50 nM).
For `Oc1cccc(-c2nc(N3CCOCC3)c3oc4ncccc4c3n2)c1`, the remaining activity was 120% (enzyme activity; inhibitor; 10 µM).
For `O=C(Nc1ccc(Oc2ccc(F)cc2)cc1)N1CCc2ncccc2[C@H]1c1ccc(F)cc1`, the remaining binding was 94% (cell-free assay; competition with immobilised ligand; 1 µM).
`COc1cc2ncnc(Nc3ccc(Oc4ccccc4)c(C)c3C)c2cc1OC` gave an inhibition of -3% (enzyme activity; inhibitor; 1 µM).
`O=C(NC[C@@H]1[C@H]2CN(C(=O)OCc3cc(C(F)(F)F)cc(C(F)(F)F)c3)C[C@@H]12)c1ccc2[nH]nnc2c1` gave a remaining binding of 100% (cell-free assay; competition with immobilised ligand; 1 µM).
The inhibition of `CCOc1cc(-c2nncn2C)ccc1Nc1ncc2cc(C)nc(NCC(C)(C)C)c2n1` is reported as 37% (enzyme activity; inhibitor; FRET; 1 µM).
